Columns and labels:
[1] = Circular dichroism spectroscopy; format: physicochemical; conditions: 10 μM, deionized water, room temperature (Fig. 2c)
Outline: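 Samples at 10 μM were scanned on a CD spectrometer at room temperature. Scan speed was 1200 nm min⁻¹ at 1 nm resolution, and the solution background was subtracted to correct spectra. Three independent repeats.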

[2] = Transmission electron microscopy of self-assembled nanofibers; format: physicochemical; conditions: 50 μM in acetonitrile: H2O = 2:3 mixed solution for 1 week (Fig. 2e, S11)
Outline: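 Samples were dissolved in acetonitrile:H₂O 2:3 and stored 7 d to self-assemble fully. Then 10 μL was placed on carbon-coated copper grids and the excess blotted with filter paper after 5 min before TEM. Three independent repeats.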

[3] = Critical aggregation concentration with fluorescence probe ANS; format: physicochemical; conditions: fluorescence probe ANS (Fig. S8)
[4] = ThT and ANS fluorescent probe assay of β-sheet formation; format: physicochemical; conditions: compared with M1 and M2 group (Fig. S10)
healthy mice = format: in vivo; conditions: 200 μL, n = 4
MMP-2 = biological target: T1, MMP-2 (Homo sapiens, UniProt P08253); test: MMP-2 enzyme responsiveness; format: biochemical; conditions: incubated with MMP-2, new peaks for SSGGPLG and R-M1 (Fig. S7)
T1 sequence (P08253 110-660): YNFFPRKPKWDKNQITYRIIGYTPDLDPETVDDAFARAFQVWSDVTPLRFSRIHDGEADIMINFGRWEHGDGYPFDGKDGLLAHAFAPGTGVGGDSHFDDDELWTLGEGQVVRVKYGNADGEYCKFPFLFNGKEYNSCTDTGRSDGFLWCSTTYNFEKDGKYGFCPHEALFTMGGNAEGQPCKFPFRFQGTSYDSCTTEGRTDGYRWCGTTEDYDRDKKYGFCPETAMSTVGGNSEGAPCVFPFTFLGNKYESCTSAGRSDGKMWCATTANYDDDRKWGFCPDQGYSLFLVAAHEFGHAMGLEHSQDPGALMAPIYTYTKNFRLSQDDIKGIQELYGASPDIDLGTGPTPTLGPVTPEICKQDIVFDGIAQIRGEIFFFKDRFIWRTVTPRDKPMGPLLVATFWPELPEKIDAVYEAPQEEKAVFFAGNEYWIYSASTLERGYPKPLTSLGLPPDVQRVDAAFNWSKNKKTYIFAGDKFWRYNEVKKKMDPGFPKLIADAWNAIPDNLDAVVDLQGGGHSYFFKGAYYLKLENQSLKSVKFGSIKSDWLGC

786-O cells [5] = test: Cellular imaging; format: cell-based; conditions: 20 μM, 15 min, 37 °C (Fig. 3e, S14)
Outline: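 Integrin αvβ3-overexpressing 786-O cells were seeded at 2 × 10⁵ cells on confocal dishes and allowed to adhere overnight. They were then exposed to test compound at 20 μM for 15 min. For time-dependent monitoring, cells were washed with PBS and the medium replaced. Imaging used a 40× objective, with fluorescence intensity quantified from images. Three independent repeats.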

786-O cells [6] = test: Cytotoxicity assay; format: cell-based; conditions: 24 h, series of concentrations, DMSO less than 1% (Fig. 3j)
Outline: (§1)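 Cells were seeded at 5 × 10³ per well in 96-well plates and allowed to adhere overnight. Test compound was serially diluted from a concentrated DMSO stock, keeping final DMSO below 1%, and incubated 24 h. Viability (%) = (As − Ab)/(Ac − Ab) × 100, using sample, blank and control wells. Three independent repeats.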

HepG2 cells = test: Cytotoxicity assay; format: cell-based; conditions: 24 h, series of concentrations, DMSO less than 1%, mean ± SD n = 3 (Fig. S16)
Outline: as §1

786-O cells [7] = test: In vitro photostability under NIR laser irradiation; format: cell-based; conditions: for photobleaching of Cy: 20 μM, co-incubated with 786-O cells 4 h at 37 °C, NIR laser irradiation for 40 min (up to 3.60 kJ/cm^2), IVIS
Outline: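 786-O cells were seeded at 5 × 10³ per well and allowed to adhere overnight. They were incubated with test compound (20 μM) for 4 h at 37 °C to allow self-assembly. Cells were then irradiated with a near-infrared laser, with fluorescence recorded at 0–40 min in 5 min steps. Three independent repeats.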

[8] = tested on: 786-O (Renal Cell Carcinoma, RCC) xenograft mice; test: In vivo fluorescence imaging and biodistribution, 786-O xenograft
Outline: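 Mice received 5 × 10⁶ 786-O cells in PBS subcutaneously in the right hind. At tumour volumes of about 200 mm³, test compound (200 μM, 200 μL) was given intravenously. Whole-body NIR fluorescence was imaged on a Maestro IVIS at 1, 2, 4, 8, 12, 24, 48 and 72 h. Tumour, heart, liver, spleen, lung and kidney were imaged ex vivo at 24 h, and tumour tissue was examined by Bio-TEM. n = 3.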

[9] = 200 μM, 1 d, 7 d and 14 d post-injection

Substance	secondary structure by CD spectrum [1]	diameter of self-assembled nanofibers (TEM) [2] [nm]	critical aggregation concentration (CAC) to form nanofibers [3] [µM]	fluorescence intensity of ThT and ANS probes (β-sheet formation) [4]	liver function index (ALT, AST, ALP, TP, ALB, GLOB) versus PBS (healthy mice; [9])	renal function indicators (BUN, CRE) versus PBS (healthy mice; [9])	histology (H&E) of major organs versus PBS (healthy mice; intravenous 200 μM, 1 d post-injection)	HPLC peak of intact M1 after incubation with MMP-2 (MMP-2)	cellular distribution by confocal imaging (786-O cells [5])	impact on cell viability of 786-O (786-O cells [6])	impact on cell viability of HepG2 (HepG2 cells)	photobleaching of Cy (786-O cells [7]) [%]	decrease of photodegradation rate of Cy versus M2 (786-O cells [7]; same as photobleaching test, M1 against M2) [%]	nanofibrous structures on tumor cells (Bio-TEM) ([8]; after administration of M1 200 μM, 200 μL (Fig. 4e))	fluorescence at the tumor site within 1 h, M1 versus M2 ([8]; intravenous, 200 μM, 200 μL, n = 3)	course of fluorescence at the tumor site ([8]; 786-O xenograft, intravenous, 200 μM, 200 μL, imaged 1-72 h, n = 3)
YLGKLVFFGC(Cy)GRGD [R-M1]	β-sheet structure	13.4 ± 3.1	4.4	obviously increased	–	–	–	–	–	–	–	–	–	–	–	–
SSGGPLGYLGKLVFFGC(Cy)GRGD [M1]	random coiled secondary structure	–	–	–	no noticeable difference	no noticeable difference	no histological differences	vanished	distributed on the membrane of 786-O cells	no impact	no impact	55	26	clearly observed	approximately identical fluorescence	–
SSGGPGLGYLKLVFFGC(Cy)GRGD [M2]	random coiled secondary structure	–	–	–	–	–	–	–	–	no impact	no impact	81	–	–	–	quickly decreased after 4 h and nearly vanished at 72 h

Reference: article PMC8892090 (Bioactive Materials, 2021)
